bCat KO growth: beta-catenin-lacking colon tumor cell growth suppression; HCT116 beta-catenin knockout viability, CellTiter-Glo, 60 h; active compounds read low; viability, % at 10 µM; 140,000 compounds, 1.5% hits; AID 818;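 active means viability at or under a set limit, the compound median less 4 SD, cut at about 6% in these data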
Dynein transport: dynein cargo transport inhibition. 220,000 compounds, 0.47% hits. z-score, hits read low. 3617.4 mouse cells, GR-EGFP nuclear translocation imaging; test concentration mostly 20 µM; stimulated with dexamethasone, 1 µM; active compounds read low;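 active means plate z-score of nuclear minus cytoplasmic receptor signal below a set negative limit, without overly bright fluorescence or cell loss, cut at about -3.5 in these data, passing the limit was not always enough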;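 further: z-score of nuclear minus cytoplasmic ring GR-EGFP intensity difference per well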
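Buffer or medium – tet-free medium with charcoal-stripped serum · Signal – automated 10x imaging of fixed Hoechst-stained cells · Also added – dexamethasone agonist, 1.0 µM final, for 30 min · Incubation – induction 48 h, compound 1 h, agonist 30 min · Read-out – GR-EGFP nuclear translocation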
Autophagy mod: alters autophagy in cells; calls only at 10 µM (by protocol); 190,000 compounds, 0.98% hits; MEF GFP-LC3 puncta imaging; test concentration mostly 10 µM;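 active means percentage of spot-positive cells more than 3 SD above its plate mean, without a fluorescence outlier flag or 80% toxicity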
Lmaj promast: inhibitors of Leishmania major promastigote growth; Leishmania major promastigotes, resazurin fluorescence viability; AID 1063; inhibition, % at 10 µM; 200,000 compounds, 9% hits; in the data active means inhibition above about 50%;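 further: promastigotes grown with compound for 44 hours at 28 °C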
HCT116 PTEN-null: PTEN-deleted cell growth suppression; HCT116 PTEN-null viability, CellTiter-Glo, 60 h; active compounds read low; viability, % at 10 µM; 140,000 compounds, 1.2% hits; AID 827;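 active means viability at or below a set limit, 4 SD under the median of all tested compounds, cut at about 3.7% in these data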;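 further: PTEN knockout HCT116 line with beta catenin targeted HCT116 as companion control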
Numbers stand for hits. The list is not random: actives were taken first. Their share in the collection is about 9.2%.

`O=C(NC1CCCCC1)C(c1ccc(F)cc1)N(Cc1ccc2c(c1)OCO2)C(=O)c1cnsn1` (stereo not drawn) gave bCat KO growth inactive, Dynein transport inactive, Autophagy mod inactive, Lmaj promast inactive and HCT116 PTEN-null inactive.
Cc1cccc(C=Nc2ccc3c4c(cccc24)CC3)c1O was read as bCat KO growth inactive, Dynein transport inactive, Autophagy mod inactive, Lmaj promast inactive and HCT116 PTEN-null inactive.
`Cc1cc(N2CCN(C)CC2)n2cc(-c3ccc(F)cc3)nc2n1` gave bCat KO growth inactive, Dynein transport inactive, Autophagy mod inactive, Lmaj promast inactive and HCT116 PTEN-null inactive.
Cc1c(C(=O)Nc2ccc(Cl)cc2)c2ccccn2c1CCc1ccncc1 was read as bCat KO growth inactive, Dynein transport inactive, Autophagy mod inactive, Lmaj promast inactive and HCT116 PTEN-null inactive.
Screening COc1cccc(C(=O)Nc2cccc(C(=O)NCC(C)C)c2)c1 returned bCat KO growth inactive, Dynein transport inactive, Autophagy mod inactive, Lmaj promast 63.6 and HCT116 PTEN-null inactive.
For COc1ccccc1-c1nc(C(N)=O)c2[nH]c(=O)n(-c3cccc(C)c3)c2n1 the results were bCat KO growth inactive, Dynein transport inactive, Autophagy mod inactive, Lmaj promast inactive and HCT116 PTEN-null inactive.
For CCOc1nc(Nc2ccc(OC)cc2)nc(OCC)n1 the results were bCat KO growth inactive, Dynein transport inactive, Autophagy mod inactive, Lmaj promast inactive and HCT116 PTEN-null inactive.
For COc1ccc(C(=S)N2CCN(c3cccc(Cl)c3)CC2)cc1 the results were Dynein transport inactive.
Screening COc1ccc(OC)c(Nc2nc(-c3sc(NC(=O)C(C)(C)C)nc3C)cs2)c1 returned bCat KO growth inactive, Dynein transport inactive, Autophagy mod inactive, Lmaj promast 93 and HCT116 PTEN-null inactive.
For Cc1ccc(S(=O)(=O)Cc2ccc(C(=O)N3CCN(Cc4ccccc4)CC3)o2)cc1 the results were bCat KO growth inactive, Dynein transport inactive, Autophagy mod inactive, Lmaj promast 99 and HCT116 PTEN-null inactive.
Screening O=C1CN(C(=O)CSc2nc3ccccc3n2CCc2ccccc2)c2ccccc2N1 returned bCat KO growth inactive, Dynein transport inactive, Autophagy mod inactive, Lmaj promast 58.1 and HCT116 PTEN-null inactive.
Cc1ccc(S(=O)(=O)N2CCC(C(=O)OC(C)C(=O)NC(N)=O)CC2)cc1C (stereo not drawn) was read as Dynein transport inactive.
Screening O=c1/c(=C\c2cccn2-c2ccccc2)sc2nc3ccccc3n12 returned bCat KO growth inactive, Dynein transport inactive, Autophagy mod active, Lmaj promast inactive and HCT116 PTEN-null inactive.
`O=C(OCn1ncc(Cl)c(Cl)c1=O)c1cccc(C(F)(F)F)c1` gave bCat KO growth inactive, Dynein transport inactive, Autophagy mod inactive, Lmaj promast 59 and HCT116 PTEN-null inactive.
For C/C(=N\NC(=O)C(NC(=O)c1ccccc1)C(C)C)c1ccccc1 (stereo not drawn) the results were bCat KO growth inactive, Dynein transport inactive, Autophagy mod inactive, Lmaj promast inactive and HCT116 PTEN-null inactive.
For O=C(Nc1nnc(C2CC2)s1)c1cccc(S(=O)(=O)N2CC(c3ccccc3)CC2=O)c1 (stereo not drawn) the results were bCat KO growth inactive, Dynein transport inactive, Autophagy mod inactive, Lmaj promast inactive and HCT116 PTEN-null inactive.
Screening CCC(C)NC(=O)CSc1nc2ccccc2c(=O)n1-c1c(C)n(C)n(-c2ccccc2)c1=O (stereo not drawn) returned Dynein transport inactive, Autophagy mod inactive and Lmaj promast inactive.
Screening CCOC(=O)COc1ccc(/C=C2\NC(=S)N(CC)C2=O)cc1 returned bCat KO growth inactive, Dynein transport inactive, Autophagy mod inactive, Lmaj promast 97 and HCT116 PTEN-null inactive.
`O=C(CNCc1ccc(F)cc1)Nc1ccccc1[N+](=O)[O-]` gave Dynein transport inactive, Autophagy mod inactive and Lmaj promast inactive.
Screening CCOCC(=O)Nc1cc(C)on1 returned Dynein transport inactive, Autophagy mod inactive and Lmaj promast inactive.
For C=C(C)c1cccc(C(C)(C)NC(=O)Nc2ccccc2OCC)c1 the results were bCat KO growth inactive, Dynein transport inactive, Autophagy mod inactive, Lmaj promast 55 and HCT116 PTEN-null inactive.
CCC(C)OC(=O)C1=C(C)OC23OC(N)=C(C#N)C12C(=O)c1ccccc13 (stereo not drawn) was read as bCat KO growth inactive, Dynein transport inactive, Autophagy mod inactive, Lmaj promast 86 and HCT116 PTEN-null inactive.
CCOc1cc(/C=C/c2ccc3cccc([N+](=O)[O-])c3n2)ccc1O was read as bCat KO growth inactive, Dynein transport inactive, Autophagy mod inactive, Lmaj promast 72.7 and HCT116 PTEN-null inactive.
`Cc1nc2c(c(C)nn2-c2ccccc2)c(C)c1CCC(=O)Nc1ccc(CN2CCCC2)cc1` gave Dynein transport inactive.
COc1cc(S(=O)(=O)N(Cc2ccco2)C2CCCC2)ccc1-n1cnnn1 was read as bCat KO growth inactive, Dynein transport inactive, Autophagy mod inactive, Lmaj promast 71 and HCT116 PTEN-null inactive.
`COc1ccc(Nc2c(C)cccc2C)cc1` gave bCat KO growth inactive, Dynein transport inactive, Autophagy mod inactive, Lmaj promast inactive and HCT116 PTEN-null inactive.
For COc1cc(OC)cc(C(=O)Nc2nnc(-c3cccnc3)o2)c1 the results were Dynein transport inactive, Autophagy mod inactive and Lmaj promast inactive.
CCN(CC)c1ccc(/C=N/N2CCN(Cc3ccccc3)CC2)c(O)c1 was read as bCat KO growth inactive, Dynein transport inactive, Autophagy mod inactive, Lmaj promast 92 and HCT116 PTEN-null inactive.
Screening COCCNCCCCOc1ccccc1-c1ccccc1 returned bCat KO growth inactive, Dynein transport inactive, Autophagy mod inactive, Lmaj promast 52 and HCT116 PTEN-null inactive.
For CSc1ccc(CN2CCN(C3CCCC3)C(CCO)C2)cc1 (stereo not drawn) the results were Dynein transport inactive, Autophagy mod inactive and Lmaj promast 62.
Screening Cc1ccc(C)c(C(=O)COc2ccc(C)nc2[N+](=O)[O-])c1 returned bCat KO growth inactive, Dynein transport -4.3, Autophagy mod inactive, Lmaj promast inactive and HCT116 PTEN-null inactive.
For O=C(c1ccc(CNS(=O)(=O)c2ccc(Br)cc2)cc1)N1CCCC1 the results were Dynein transport inactive, Autophagy mod inactive and Lmaj promast inactive.
`Cc1ccc(NCCC(=O)c2cccc([N+](=O)[O-])c2)cc1` gave bCat KO growth inactive, Dynein transport inactive, Autophagy mod inactive, Lmaj promast 100 and HCT116 PTEN-null inactive.
COc1ccc(OCCN2CCN(C3CC(=O)N(CCC(C)C)C3=O)CC2)cc1 (stereo not drawn) was read as bCat KO growth inactive, Dynein transport inactive, Autophagy mod inactive, Lmaj promast 92 and HCT116 PTEN-null inactive.
CC(C)C(=O)Nc1cccc(C(=O)Nc2nccs2)c1 was read as bCat KO growth inactive, Dynein transport inactive, Autophagy mod inactive, Lmaj promast inactive and HCT116 PTEN-null inactive.
Screening CC(=O)CSc1ncnc2c1cnn2-c1ccccc1 returned Dynein transport inactive, Autophagy mod inactive and Lmaj promast inactive.
CCN(c1ccccc1)S(=O)(=O)c1ccc(OC)c(NC(=O)CNCCc2ccccc2)c1 was read as Dynein transport inactive, Autophagy mod inactive and Lmaj promast 52.
